The target of data set [1] is T1, Cyclic GMP-AMP synthase (Homo sapiens, UniProt Q8N884). Kind of data set: Inhibition of cGAS in human THP1 cells assessed as reduction in salmon sperm dsDNA-induced IFN-beta expression preincubated for 1 hr followed by dsDNA stimulation for 12 hrs by luciferase reporter gene assay. Type of data set: cell-based. (In general: A reporter such as luciferase makes a cellular process visible.)

The next data set concerns THP-1. Kind of data set: Cytotoxicity against human THP1 cells assessed as reduction in cell viability by CellTiterGlo assay. The format is cell-based.
Data set [2] addresses T1, Cyclic GMP-AMP synthase. Kind of data set: Inhibition of human cGAS (2 to 522 residues) expressed in Sf9 insect cells assessed as reduction in cGAMP level using ISD DNA as substrate in presence of ATP and GTP incubated for 1 hr followed by Cy5-labeled cGAMP addition measured after 1 hr by fluorescence polarization assay. The method in brief: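 Enzyme reaction uses 100 nM cGAS, 100 nM ISD DNA, 1 mM ATP and 0.3 mM GTP in Hepes/NaCl/Tween-20/MgCl2 buffer, pH 7.5, with compounds. Run 1 h at room temperature, then stopped with 50 mM EDTA. Fluorescence polarization read with 620 nm excitation.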
A general note: Polarisation of emitted light reports the rotation of a fluorescent probe.

Each structure is given as a SMILES string. pIC50: −log10 of the molar value. Activity calls are given as the source filed them. The calls are words filed in the database; no cut-off is given here.

A word on the pIC50: it is −log10 of the IC50, conventionally taken in molar units.

T1 sequence (Q8N884 whole entry): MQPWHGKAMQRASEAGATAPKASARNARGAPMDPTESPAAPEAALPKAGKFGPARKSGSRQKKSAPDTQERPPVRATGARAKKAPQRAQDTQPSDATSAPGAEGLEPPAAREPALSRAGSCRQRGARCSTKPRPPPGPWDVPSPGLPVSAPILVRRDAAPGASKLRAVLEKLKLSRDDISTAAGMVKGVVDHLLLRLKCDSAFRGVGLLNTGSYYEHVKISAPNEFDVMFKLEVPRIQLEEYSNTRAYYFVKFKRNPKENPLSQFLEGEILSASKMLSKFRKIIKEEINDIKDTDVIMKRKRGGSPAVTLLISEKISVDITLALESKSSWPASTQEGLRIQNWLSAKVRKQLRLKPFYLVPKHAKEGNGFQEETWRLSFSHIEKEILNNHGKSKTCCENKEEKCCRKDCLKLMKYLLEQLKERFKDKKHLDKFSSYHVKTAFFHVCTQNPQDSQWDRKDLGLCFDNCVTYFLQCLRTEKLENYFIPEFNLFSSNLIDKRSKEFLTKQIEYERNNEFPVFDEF

With `C[C@@H](CO)NC(=O)c1cnn2c(O)cc(-c3ccccc3)nc12`, the inhibition entry at Cyclic GMP-AMP synthase [1] was “inactive”. Moreover, the Activity result in the data set on THP-1 is “Non-Toxic”.

Turning to `O=C(N[C@H]1CCCC[C@H]1C(=O)O)c1cnn2c(O)cc(-c3ccccc3)nc12`, in the data set on THP-1, the Activity result was “Non-Toxic”.

For the compound `O=C(O)CNC(=O)c1cnn2c(O)cc(-c3ccccc3)nc12`, the inhibition result at Cyclic GMP-AMP synthase [1] is “inactive”. In the data set with THP-1, the Activity entry was “Non-Toxic”.

Regarding `O=C(NCCO)c1cnn2c(O)cc(-c3ccccc3)nc12`, on Cyclic GMP-AMP synthase [1], the inhibition entry is “inactive”. Besides, the Activity result in the data set on THP-1 is given as “Non-Toxic”.

As for `O=C(NCCCNc1nc(Nc2cccc(NC(=O)N3CCCC3)c2)ncc1I)c1cccs1` [BX-795], the Activity result in the data set with THP-1 is “Non-Toxic”.

As to `Oc1cc(-c2ccccc2)nc2nnnn12`, on Cyclic GMP-AMP synthase [2], the pIC50 was 4.11.

The values above are taken from ChEMBL document CHEMBL4028860 (PLoS One, 2017).
